System: U2OS
Experiment: Multiplex assay against U2OS
Format: toxicity, cell-based
Details: human
In short: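 At seeding, live cells were stained with Hoechst33342, BioTracker Green Microtubule Cytoskeleton Dye, MitoTracker Red and Annexin V Alexa Fluor 680. After compound addition they were imaged on a CQ1 microscope at 37°C and 5% CO2, and CellPathfinder machine-learning gating sorted them into Hoechst high-intensity objects or normal cells, with normal cells further split into healthy, pyknosed or fragmented nuclei and pyknosed cells into mitotic or apoptotic. Tubulin, mitochondrial-mass and membrane-permeability phenotypes are given as per cents of cells with healthy nuclei.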

[1] = 12 h, 1 µM, compound concentration 1 uM, replicate 1
[2] = 12 h, 1 µM, compound concentration 1 uM, replicate 2
[3] = 12 h, 10 µM, compound concentration 10 uM, replicate 1
[4] = 12 h, 10 µM, compound concentration 10 uM, replicate 2
[5] = 24 h, 1 µM, compound concentration 1 uM, replicate 1
[6] = 24 h, 1 µM, compound concentration 1 uM, replicate 2
[7] = 24 h, 10 µM, compound concentration 10 uM, replicate 1
[8] = 24 h, 10 µM, compound concentration 10 uM, replicate 2

## CNC(=O)c1ccc(Nc2nc(OC3CCCC3)c3c(-c4ccc5nc(C)oc5c4)c[nH]c3n2)c(OC)c1
[1]
  Population Apoptotic (%): 36%
  Population Fragmented Nuclei (%): 10%
  Population Healthy Nuclei (%): 64%
  Population Hoechst High Intensity Objects (%): 2%
  Population Membrane Permeable-Phenotype (%): 58%
  Population Mitochondria Different-Phenotype (%): 45%
  Population Mitotic Cells (%): 63%
  Population Normal (%): 97%
  Population Pyknosed Nuclei (%): 25%
[2]
  Population Apoptotic (%): 30%
  Population Fragmented Nuclei (%): 14%
  Population Healthy Nuclei (%): 72%
  Population Hoechst High Intensity Objects (%): 6%
  Population Membrane Permeable-Phenotype (%): 63%
  Population Mitochondria Different-Phenotype (%): 40%
  Population Mitotic Cells (%): 70%
  Population Normal (%): 93%
  Population Pyknosed Nuclei (%): 13%
  Population Tubulin-Different-Phenotype (%): 100%
[3]
  Population Apoptotic (%): 30%
  Population Fragmented Nuclei (%): 1%
  Population Healthy Nuclei (%): 87%
  Population Hoechst High Intensity Objects (%): 1%
  Population Membrane Permeable-Phenotype (%): 62%
  Population Mitochondria Different-Phenotype (%): 18%
  Population Mitotic Cells (%): 70%
  Population Normal (%): 98%
  Population Pyknosed Nuclei (%): 11%
  Population Tubulin-Different-Phenotype (%): 90%
[4]
  Population Apoptotic (%): 25%
  Population Fragmented Nuclei (%): 22%
  Population Healthy Nuclei (%): 72%
  Population Hoechst High Intensity Objects (%): 22%
  Population Membrane Permeable-Phenotype (%): 54%
  Population Mitochondria Different-Phenotype (%): 26%
  Population Mitotic Cells (%): 75%
  Population Normal (%): 77%
  Population Pyknosed Nuclei (%): 4%
  Population Tubulin-Different-Phenotype (%): 65%
[5]
  Population Apoptotic (%): 89%
  Population Fragmented Nuclei (%): 12%
  Population Healthy Nuclei (%): 8%
  Population Hoechst High Intensity Objects (%): 5%
  Population Membrane Permeable-Phenotype (%): 92%
  Population Mitochondria Different-Phenotype (%): 84%
  Population Mitotic Cells (%): 10%
  Population Normal (%): 94%
  Population Pyknosed Nuclei (%): 79%
  Population Tubulin-Different-Phenotype (%): 100%
[6]
  Population Apoptotic (%): 60%
  Population Fragmented Nuclei (%): 25%
  Population Healthy Nuclei (%): 48%
  Population Hoechst High Intensity Objects (%): 11%
  Population Membrane Permeable-Phenotype (%): 65%
  Population Mitochondria Different-Phenotype (%): 73%
  Population Mitotic Cells (%): 40%
  Population Normal (%): 88%
  Population Pyknosed Nuclei (%): 25%
[7]
  Population Apoptotic (%): 43%
  Population Fragmented Nuclei (%): 6%
  Population Healthy Nuclei (%): 73%
  Population Hoechst High Intensity Objects (%): 1%
  Population Membrane Permeable-Phenotype (%): 43%
  Population Mitochondria Different-Phenotype (%): 18%
  Population Mitotic Cells (%): 56%
  Population Normal (%): 98%
  Population Pyknosed Nuclei (%): 20%
  Population Tubulin-Different-Phenotype (%): 71%
[8]
  Population Apoptotic (%): 62%
  Population Fragmented Nuclei (%): 23%
  Population Healthy Nuclei (%): 67%
  Population Hoechst High Intensity Objects (%): 14%
  Population Membrane Permeable-Phenotype (%): 30%
  Population Mitochondria Different-Phenotype (%): 28%
  Population Mitotic Cells (%): 37%
  Population Normal (%): 85%
  Population Pyknosed Nuclei (%): 8%
  Population Tubulin-Different-Phenotype (%): 55%
